The source made the active and inactive calls. The calls are words filed in the database; no cut-off is given here.
Columns and labels:
[1] = tested on: 3T3-L1; assay: Lipid lowering activity in mouse 3T3-L1 cells assessed as reduction in adipogenic cocktail-induced triglyceride levels at 5 uM incubated for 6 days by GPO-POD assay relative to control; type: functional; set-up: scale not given: the % may be the effect or the level left; settings: time 6 day
Outline: (§1)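 Confluent 3T3-L1 cells were treated from day 0 in cocktail (IBMX, dexamethasone, insulin) for 3 days, then re-dosed in insulin medium for 3 more days. For dose–response, concentrations were 0–10 µM (0.01, 0.1, 0.3, 1, 3, 10). On day 6, cells were lysed in 0.2% Triton X-100 and TG was measured by GPO-POD and normalized to BCA protein as % of control. EC50 was fitted from the dose–response. N = 4.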

[2] = tested on: C2C12; assay: Activation of AMPK pathway in mouse C2C12 cells assessed as increase in glucose uptake at 1 uM after 6 hrs in presence of insulin by 2-NBDG/Hoechst 33342 staining based Confocal microscopic method; type: cell-based; settings: filed as activator
Outline: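 C2C12 myoblasts kept in DMEM with 10% FBS and 1% penicillin/streptomycin at 37 °C under 5% CO2.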

[3] = tested on: 3T3-L1; assay: Activation of AMPK pathway in mouse 3T3-L1 cells assessed as increase in […] mRNA expression at 1 uM after 24 hrs by RT-qPCR analysis; type: cell-based; settings: filed as activator
[4] = Half life in Sprague-Dawley rat at 2 mg/kg, iv up to 24 hrs by LC-MS/MS analysis; settings: in vivo
[5] = AUC(0 to infinity) in Sprague-Dawley rat at 2 mg/kg, iv up to 24 hrs by LC-MS/MS analysis; settings: in vivo
[6] = tested on: 3T3-L1; assay: Lipid lowering activity in mouse 3T3-L1 cells assessed as adipogenic cocktail-induced triglyceride levels at 1 uM by GPO-POD assay; type: functional, cell-based; settings: time day <=6; outline: as §1
[7] = tested on: 3T3-L1; assay: Lipid lowering activity in mouse 3T3-L1 cells assessed as adipogenic cocktail-induced triglyceride levels at 1 uM after 3 days by GPO-POD assay relative to control; type: functional; settings: time 3 day
Outline: (§2)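 3T3-L1 cells were differentiated (cocktail on days 0–3, insulin thereafter) with 1 µM compound present during defined windows (days 0–3, 3–6, 6–9, or 0–3/0–6/0–9). TG was measured at day 9 by GPO-POD after Triton X-100 lysis and sonication. TG was normalized to BCA protein and expressed as % of differentiated control.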

[8] = tested on: 3T3-L1; assay: Lipid lowering activity in mouse 3T3-L1 cells assessed as adipogenic cocktail-induced triglyceride levels at 1 uM after 3 to 6 days by GPO-POD assay relative to control; type: functional; settings: time 3-6 day; outline: as §2
[9] = tested on: 3T3-L1; assay: Inhibition of mouse 3T3-L1 cells adipocyte differentiation assessed as reduction in adipogenic cocktail-induced C/EBPalpha protein expression at 0.3 to 1 uM after 24 hrs by Western blot analysis; type: functional, cell-based; settings: dose 0.3-1 µM
Outline: (§3)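 3T3-L1 preadipocytes were exposed to adipogenic cocktail with compound (0.3 or 1 µM) and harvested on day 1. Lysates were resolved by SDS-PAGE, immunoblotted (primary antibody overnight at 4 °C, HRP secondary) and quantified by densitometry normalized to actin.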

[10] = tested on: 3T3-L1; assay: Inhibition of mouse 3T3-L1 cells adipocyte differentiation assessed as reduction in adipogenic cocktail-induced PPARgamma protein expression at 0.3 to 1 uM after 24 hrs by Western blot analysis; type: functional, cell-based; settings: dose 0.3-1 µM; outline: as §3
[11] = tested on: 3T3-L1; assay: Activation of AMPK pathway in adipogenic cocktail-induced mouse 3T3-L1 cells with SiRNA-induced AMPKalpha knock down assessed as decrease in PPARgamma protein expression at 1 uM after 24 hrs by Western blot analysis; type: cell-based
Outline: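 3T3-L1 cells at 80% density transfected with 50 nM AMPKα siRNA or negative control for 24 h. Once confluent, differentiated with adipogenic cocktail with or without compound. Protein by Western blot normalized to actin. TG measured by GPO-POD kit, normalized to BCA protein, expressed as % of control.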

[12] = tested on: 3T3-L1; assay: Activation of AMPK pathway in mouse 3T3-L1 cells assessed as increase in ACSL mRNA expression at 0.3 to 1 uM after 24 hrs by RT-qPCR analysis; type: cell-based; settings: filed as activator, dose 0.3-1 µM
[13] = tested on: Mus musculus; assay: Antiobesity activity in high fat diet-induced obese C57BL/6J mouse model assessed as decrease in body weight at 20 mg/kg, ip administered for every other days for 6 weeks; type: functional, organism-based
Outline: (§4)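 Male C57BL/6J mice (7–8 weeks) fed HFC diet (60% fat, 1% cholesterol) for up to 14 weeks. From week 9, given 20 mg/kg i.p. every other day for 6 weeks in saline with 10% ethanol and 10% castor oil, or vehicle. Body weight and food intake recorded daily. At end, mice fasted 6 h, anesthetized, and blood collected into EDTA. Plasma chemistry run on an auto-analyzer; insulin by ultra-sensitive ELISA.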

[14] = tested on: Mus musculus; assay: Antiobesity activity in high fat diet-induced obese C57BL/6J mouse model assessed as decrease in TG level at 20 mg/kg, ip administered for every other days for 6 weeks by Oil-red O staining based assay; type: functional, organism-based
Outline: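 Male C57BL/6J mice on HFC diet, dosed 20 mg/kg i.p. every other day for 6 weeks. Tissues fixed in 4% formaldehyde, paraffin-embedded, cut into 4 µm sections and stained with H&E or Oil-red O. Six random fields per sample scored blind.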

[15] = AUC(0 to t) in Sprague-Dawley rat at 2 mg/kg, iv up to 24 hrs by LC-MS/MS analysis; type: ADME, organism-based; set-up: route intravenous, dose 2 mg/kg, time <=24; settings: in vivo
Outline: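 Male Sprague-Dawley rats (180-220 g, n = 3) received a single intravenous dose of 2 mg/kg in ethanol/saline (5:95). Blood was sampled at 0, 30 min, 1, 2, 4, 8, 12 and 24 h after dosing and centrifuged to plasma. Plasma drug levels were measured by LC-MS/MS, and pharmacokinetic parameters were calculated from the concentration-time data.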

[16] = MRT(0 to infinity) in Sprague-Dawley rat at 2 mg/kg, iv up to 24 hrs by LC-MS/MS analysis; type: ADME, organism-based; settings: in vivo
Outline: (§5)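 Male SD rats (180–220 g, n = 3) received compound in ethanol/saline (5:95), either intravenously at 2 mg/kg or intragastrically at 5 mg/kg. Plasma was sampled at 0, 0.5, 1, 2, 4, 8, 12 and 24 h. Concentrations were measured by LC-MS/MS, and PK parameters were calculated from the concentration–time data.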

[17] = Apparent volume of distribution in Sprague-Dawley rat at 2 mg/kg, iv up to 24 hrs by LC-MS/MS analysis; type: ADME, organism-based; settings: in vivo, read-out: Vz; outline: as §5
[18] = tested on: Mus musculus; assay: Antiobesity activity in high fat diet-induced obese C57BL/6J mouse model assessed as glucose level at 20 mg/kg, ip administered for every other days for 6 weeks by auto-analyzer method (reference value: 11.8 +/- 1.3 mM); type: functional; outline: as §4
[19] = tested on: Mus musculus; assay: Antiobesity activity in high fat diet-induced obese C57BL/6J mouse model assessed as cholesterol level at 20 mg/kg, ip administered for every other days for 6 weeks by auto-analyzer method (reference value: 6.2 +/- 0.3 mM); type: functional; outline: as §4
[20] = tested on: Mus musculus; assay: Antiobesity activity in high fat diet-induced obese C57BL/6J mouse model assessed as insulin level at 20 mg/kg, ip administered for every other days for 6 weeks by ELISA (reference value: 3.5 +/- 0.6 ng/ml); type: functional; outline: as §4

Row | half-life [4] [h] | AUC(0-inf) [5] [µg·h/mL] | SMILES | Activity [1] [%] | Activity [2] | Activity [3] | Activity [6] | Activity [7] [%] | Activity [8] [%] | inhibition [9] | inhibition [10] | Activity [11] | Activity [12] | Activity [13] | Activity [14] | AUC(0-t) at 24 h [15] [µg·h/mL] | MRT inf [16] [h] | Vd [17] [L/kg] | Activity [18] [mM] | Activity [19] [mM] | Activity [20] [ng/mL]
1 | 3.14 | 0.671 | CN(C)CCCNc1nc(-c2[nH]c3ccccc3c2C=O)nc2ccccc12 | 89.3 | Active | Active |  |  |  |  |  |  |  |  |  |  |  |  |  |  | 
2 |  |  | COc1ccc2[nH]c(-c3nc(NCCCCN4CCCC4)c4ccccc4n3)c(C=O)c2c1 |  |  |  | Dose-dependent effect | 74.2 | 61.8 | Active | Active | inactive | Active | Active | Active | 0.308 | 5.7 | 40.7 | 9.3 | 4.7 | 2.2
